According to ChEMBL document CHEMBL1275331, “Discovery of a novel 5-HT(3) antagonist/5-HT(1A) agonist 3-amino-5,6,7,8-tetrahydro-2-{4-[4-(quinolin-2-yl)piperazin-1-yl]butyl}quinazolin-4(3H)-one (TZB-30878) as an orally bioavailable agent for irritable bowel syndrome” (J Med Chem, 2010):
Activity calls are given as the source filed them. The rule behind the calls is not given here.

Key:
[1] = test system: Rattus norvegicus; assay: Induction of 5HT1A receptor-mediated lower lip retraction behavior in rat at 10 mg/kg, iv after 30 mins; format: functional, organism-based; parameters: dose 10 mg/kg
Summary of the method: (§1)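 Rats were conditioned to test procedures over 2 weeks and acclimated to the test cage for 1 h. Vehicle was saline containing diluted HCl. Lower lip retraction and flat body posture were scored on a 0–3 scale at 5, 10, 20 and 30 min after dosing.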

[2] = Ratio of drug level in brain to blood in Sprague-Dawley rat at 3 mg/kg, po after 8 hrs; format: ADME, organism-based; parameters: dose 3 mg/kg, route oral
Summary of the method: (§2)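 Rats dosed 3 mg/kg orally; total compound levels measured in brain and blood at 2, 4 and 8 h, brain/blood ratio derived. Mean ± SD of three rats.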

[3] = Drug level in Sprague-Dawley rat brain at 3 mg/kg, po after 2 hrs by HPLC analysis; format: ADME, organism-based; parameters: dose 3 mg/kg, route oral; details: read-out: Drug uptake
Summary of the method: (§3)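 Total compound concentration was measured in brain and blood at 2, 4 and 8 h after a single oral 3 mg/kg dose. Brain/blood ratio was also derived. Values are mean ± SD of three rats.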

[4] = Drug level in Sprague-Dawley rat brain at 3 mg/kg, po after 4 hrs by HPLC analysis; format: ADME, organism-based; parameters: dose 3 mg/kg, route oral; details: read-out: Drug uptake; summary of the method: as §3
[5] = molecular target: T1, 5-hydroxytryptamine receptor 3A (Homo sapiens, UniProt P46098); assay: Displacement of [3H]BRL-43694 from human 5HT3 receptor expressed in HEK293 cells by liquid scintillation counting; format: cell-based
T1 sequence (P46098 whole entry): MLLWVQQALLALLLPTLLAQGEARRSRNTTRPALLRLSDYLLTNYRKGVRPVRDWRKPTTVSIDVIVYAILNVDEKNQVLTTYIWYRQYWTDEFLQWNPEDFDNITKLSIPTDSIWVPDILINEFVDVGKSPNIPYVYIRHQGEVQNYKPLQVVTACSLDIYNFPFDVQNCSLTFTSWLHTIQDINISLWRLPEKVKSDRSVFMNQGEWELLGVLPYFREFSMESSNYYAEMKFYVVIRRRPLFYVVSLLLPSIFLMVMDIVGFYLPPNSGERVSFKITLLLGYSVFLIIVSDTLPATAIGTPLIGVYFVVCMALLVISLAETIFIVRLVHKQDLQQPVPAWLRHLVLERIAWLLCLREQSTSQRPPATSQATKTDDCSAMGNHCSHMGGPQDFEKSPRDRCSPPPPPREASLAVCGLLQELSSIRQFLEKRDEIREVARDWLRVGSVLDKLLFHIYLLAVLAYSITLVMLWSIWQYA
Summary of the method: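 HEK-293 membranes expressing human 5-HT3 were incubated with 0.5 nmol/L [3H]BRL-43694 (final) for 60 min at 25 °C. Buffer: 50 mM Tris-HCl, 5 mM MgCl2, 1 mM EDTA, pH 7.5. Compound came from 270 μmol/L DMSO stock, diluted in buffer. Filtration was through GF/B presoaked in 0.5% polyethyleneimine, with two cold Tris washes. Run in duplicate or triplicate; percent inhibition calculated.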

[6] = Drug level in Sprague-Dawley rat blood at 3 mg/kg, po after 2 hrs by HPLC analysis; format: ADME, organism-based; parameters: dose 3 mg/kg, route oral; details: whole blood, read-out: Drug uptake; summary of the method: as §3
[7] = molecular target: T2, 5-hydroxytryptamine receptor 1A (Homo sapiens) (UniProt P08908); assay: Agonist activity at human cloned 5HT1A receptor expressed in CHO cells assessed as stimulation of [35S]GTPgammaS binding at 900 uL after 30 mins by liquid scintillation counting; format: functional, cell-based
T2 sequence (whole entry): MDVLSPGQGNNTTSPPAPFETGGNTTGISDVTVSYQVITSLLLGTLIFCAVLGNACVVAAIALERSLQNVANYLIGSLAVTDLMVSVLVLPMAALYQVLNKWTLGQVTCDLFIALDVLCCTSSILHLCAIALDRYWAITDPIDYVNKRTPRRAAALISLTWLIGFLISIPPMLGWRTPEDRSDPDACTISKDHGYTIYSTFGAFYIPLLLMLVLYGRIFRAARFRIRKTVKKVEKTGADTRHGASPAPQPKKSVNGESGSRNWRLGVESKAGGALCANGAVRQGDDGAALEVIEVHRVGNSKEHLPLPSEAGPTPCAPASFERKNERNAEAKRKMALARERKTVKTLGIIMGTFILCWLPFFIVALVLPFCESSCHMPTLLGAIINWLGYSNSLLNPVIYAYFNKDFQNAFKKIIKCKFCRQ
Summary of the method: (§4)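 Membranes from CHO cells expressing human 5-HT1A were diluted in 20 mM HEPES/3 mM MgCl2/120 mM NaCl, pH 7.4. They were preincubated with 20 μM GDP and test drug for 20 min at 30 °C, then held on ice for 15 min. [35S]GTPγS (100 pM) was added for 30 min at 30 °C. Samples were filtered, washed with cold HEPES/MgCl2 buffer, and bound radioactivity counted; EC50 and Emax reported.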

[8] = Drug level in Sprague-Dawley rat brain at 3 mg/kg, po after 8 hrs by HPLC analysis; format: ADME, organism-based; parameters: dose 3 mg/kg, route oral; details: read-out: Drug uptake; summary of the method: as §3
[9] = test system: Rattus norvegicus; assay: […] activity in rat assessed as inhibition of 5HT-induced bradycardia at 10 ug/kg, iv by von Benzold-Jarisch reflex assay; format: functional
[10] = molecular target: T3, 5-hydroxytryptamine receptor 1A (Homo sapiens, UniProt P08908); assay: Agonist activity at human cloned 5HT1A receptor expressed in CHO cells assessed as stimulation of [35S]GTPgammaS binding after 30 mins by liquid scintillation counting; format: functional, cell-based; summary of the method: as §4
T3 sequence (P08908 whole entry): T2 sequence (whole entry)

[11] = Drug level in Sprague-Dawley rat blood at 3 mg/kg, po after 4 hrs by HPLC analysis; format: ADME, organism-based; parameters: dose 3 mg/kg, route oral; details: whole blood, read-out: Drug uptake; summary of the method: as §3
[12] = test system: Rattus norvegicus; assay: Effect on 5HT1A receptor-mediated hypothermic effect in rat assessed as change in rectal temperature at 10 mg/kg, iv after 30 mins; format: functional, organism-based; parameters: dose 10 mg/kg
Summary of the method: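 Rats were conditioned over 2 weeks and acclimated to the cage for 1 h before dosing (vehicle: saline with diluted HCl). Rectal temperature was recorded with a thermistor probe inserted 3 cm, before and 30 min after administration. The change in temperature was reported.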

[13] = Ratio of drug level in brain to blood in Sprague-Dawley rat at 3 mg/kg, po after 2 hrs; format: ADME, organism-based; parameters: dose 3 mg/kg, route oral; summary of the method: as §2
[14] = test system: Rattus norvegicus; assay: Induction of 5HT1A receptor-mediated behavioral activity in rat assessed as appearance of flat body posture at 10 mg/kg, iv after 30 mins; format: functional, organism-based; parameters: dose 10 mg/kg; summary of the method: as §1
[15] = molecular target: 5-hydroxytryptamine receptor 2A (Rattus norvegicus) (UniProt P14842); assay: Inhibition of rat 5HT2 receptor AT 0.1 uM
[16] = Drug level in Sprague-Dawley rat blood at 3 mg/kg, po after 8 hrs by HPLC analysis; format: ADME, organism-based; parameters: dose 3 mg/kg, route oral; details: whole blood, read-out: Drug uptake; summary of the method: as §3
[17] = molecular target: T4, 5-hydroxytryptamine receptor 3A (Cavia porcellus) (UniProt O70212); assay: Inhibition of 5HT3 receptor-mediated contraction of guinea pig ileum at 1 umol/L after 20 mins relative to control; format: tissue-based
T4 sequence (whole entry): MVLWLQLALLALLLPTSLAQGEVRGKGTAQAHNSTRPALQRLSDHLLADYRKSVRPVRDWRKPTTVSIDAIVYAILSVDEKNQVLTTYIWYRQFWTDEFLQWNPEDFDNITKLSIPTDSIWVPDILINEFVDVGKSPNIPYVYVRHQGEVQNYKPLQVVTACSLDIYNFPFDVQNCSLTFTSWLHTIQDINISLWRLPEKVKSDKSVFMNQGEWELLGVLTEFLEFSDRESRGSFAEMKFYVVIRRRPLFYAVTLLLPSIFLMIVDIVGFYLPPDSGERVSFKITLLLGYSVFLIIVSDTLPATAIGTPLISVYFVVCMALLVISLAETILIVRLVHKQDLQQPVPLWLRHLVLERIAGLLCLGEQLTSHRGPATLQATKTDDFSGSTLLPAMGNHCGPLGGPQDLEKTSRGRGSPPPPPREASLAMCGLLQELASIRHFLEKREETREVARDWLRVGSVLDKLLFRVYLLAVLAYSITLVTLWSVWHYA
Summary of the method: (§5)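 Ileum strips in Tyrode solution at 37 °C, gassed 5% CO2/95% O2, isotonic contractions under 1 g load. After at least 3 stable contractions to 10 μM 2-methyl-5-HT, tissue exposed to compound or DMSO vehicle for 20 min, then 10 μM 2-methyl-5-HT re-added; contraction expressed as % inhibition of control.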

[18] = Ratio of drug level in brain to blood in Sprague-Dawley rat at 3 mg/kg, po after 4 hrs; format: ADME, organism-based; parameters: dose 3 mg/kg, route oral; summary of the method: as §2
[19] = molecular target: Adrenergic receptor alpha-1 (Rattus norvegicus) (UniProt P15823+P23944+P43140); assay: Inhibition of rat alpha1 adrenergic receptor at 0.1 uM
[20] = molecular target: T3, 5-hydroxytryptamine receptor 1A; assay: Displacement of [3H]8-OH-DPAT from human 5HT1A receptor expressed in CHO cells by liquid scintillation counting; format: cell-based
Summary of the method: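 CHO-cell membranes with human 5-HT1A were incubated with 0.25 nmol/L [3H]8-OH-DPAT (final) for 60 min at 27 °C. Buffer: 50 mM Tris-HCl, 10 mM MgSO4, 0.5 mM EDTA, 0.1% ascorbic acid, pH 7.4. Compound came from 270 μmol/L DMSO stock, diluted in buffer. Filtration was through GF/C presoaked in 0.3% polyethyleneimine, with two cold Tris washes. Run in duplicate or triplicate; percent inhibition of binding calculated.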

[21] = test system: Rattus norvegicus; assay: Reduction in wrap restraint stress-induced defecation in rat diarrhea-predominant irritable bowel syndrome model at 1 to 10 mg/kg, po administered 1 hr prior to induction of stress; format: functional, organism-based
Summary of the method: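 Lightly anesthetized rats had upper bodies wrapped with adhesive tape, then returned to observation cages; feces counted 1 h after wrapping. Compound or vehicle given orally 1 h before restraint; unwrapped animals as normal group. n = 8 per group, mean (SD); Wilcoxon and nonparametric Dunnett's tests.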

[22] = molecular target: T4, 5-hydroxytryptamine receptor 3A (Cavia porcellus); assay: Inhibition of 5HT3 receptor-mediated contraction of guinea pig ileum at 0.1 umol/L after 20 mins relative to control; format: tissue-based; summary of the method: as §5

Sequence of 5-hydroxytryptamine receptor 2A (Rattus norvegicus) (P14842 whole entry): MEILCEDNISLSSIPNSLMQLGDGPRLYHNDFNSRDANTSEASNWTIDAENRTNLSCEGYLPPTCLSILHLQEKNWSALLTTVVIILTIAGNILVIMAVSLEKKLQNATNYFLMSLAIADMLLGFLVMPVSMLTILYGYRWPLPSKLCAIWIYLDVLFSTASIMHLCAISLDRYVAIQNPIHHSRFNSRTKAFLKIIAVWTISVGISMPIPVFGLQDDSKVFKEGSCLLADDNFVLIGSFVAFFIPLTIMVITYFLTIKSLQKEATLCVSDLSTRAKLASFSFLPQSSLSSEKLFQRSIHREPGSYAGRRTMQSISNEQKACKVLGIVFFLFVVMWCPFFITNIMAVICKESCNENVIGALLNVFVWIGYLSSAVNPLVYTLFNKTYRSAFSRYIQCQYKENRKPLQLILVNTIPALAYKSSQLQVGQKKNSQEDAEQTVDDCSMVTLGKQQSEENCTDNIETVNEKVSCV

Compound | Kp at 8 h [2] | concentration at 2 h [3] | concentration at 4 h [4] | IC50 [5] | concentration at 2 h [6] | Emax [7] | concentration at 8 h [8] | EC50 [10] | concentration at 4 h [11] | Kp at 2 h [13] | concentration at 8 h [16] | inhibition [17] | Kp at 4 h [18] | IC50 [20] | further results
Nn1c(CCCCN2CCN(c3ccc4ccccc4n3)CC2)nc2ccccc2c1=O | 7.65 | 685 nM | 367 nM | 45.7 nM | 97.4 nM | 94.7% | 204 nM | 30.7 nM | 55.5 nM | 7.11 | 28.3 nM | 90.1% | 6.59 | < 10 nM | Activity [1]: Active; inhibition in vivo at 0.01 mg/kg [9]: 21.9%; deltaT [12]: -1.9 °C; Activity [14]: Active; inhibition [15]: 78%; inhibition [19]: 63%
CC(=O)N1CCc2c(sc3nc(CCCCN4CCN(c5ccc6ccccc6n5)CC4)n(N)c(=O)c23)C1 | 0.307 | 15.1 nM | 19.5 nM | 22.1 nM | 51 nM |  | 13.4 nM |  | 55.8 nM | 0.294 | 43.7 nM |  | 0.355 | < 10 nM | 
Cc1[nH]cnc1CN1CCc2c(c3ccccc3n2C)C1=O |  |  |  |  |  |  |  |  |  |  |  |  |  |  | inhibition [21]: Active
Nn1c(SCCCN2CCN(c3ccc4ccccc4n3)CC2)nc2c(c1=O)CCCC2 | 2.53 | 63.1 nM | 32.2 nM | 63.8 nM | 21.2 nM | 90.3% | 13 nM | 182 nM | 10.6 nM | 2.99 | 5.17 nM | 95.1% | 3.05 | 5.6 nM | inhibition [22]: 80%
